Measured values: article PMC5652008 (EBioMedicine, 2017)
Square brackets hold non-standard residues; d marks the D form. Peptide text beside a SMILES is read from it. * marks the point of attachment. Sta = CC(C)C[C@H](N)[C@@H](O)CC(=O)O; Palmitoyl = CCCCCCCCCCCCCCCC(=O)*

Experiments:
BACE1 [1] = target: T1, BACE1 (Homo sapiens, UniProt P56817); assay: SPR binding assay on immobilized BACE1
How it was run: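 SPR at 18 °C in the immobilization buffer. Peptide titrations used 2-fold dilution steps, run either as single-cycle kinetics (5 concentrations) or multi-cycle kinetics (10 concentrations). Two protein surfaces and an activated/deactivated CM5 reference surface were measured in parallel on one sensor.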

BACE1 [2] = target: T1, BACE1; assay: Cell-based Aβ lowering IC50 assay
How it was run: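 Test compounds, free or Brain Shuttle-coupled, added in serial dilutions to HEK293 cells stably expressing wild-type human APP695, grown in Iscove's medium with 10% FBS to ~80% confluency. Construct dilution buffers served as control. Overnight at 37 °C, 5% CO2. Supernatant Aβ40 read by AlphaLISA: acceptor beads 1 h, then streptavidin donor beads 30 min, both at RT; emission at 615 nm. Compared with vehicle-treated cells; mean ± SEM.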

BACE2 = target: T2, BACE2 (Homo sapiens, UniProt Q9Y5Z0); assay: SPR binding assay on immobilized BACE2; details: BACE2 surface, 18 °C, pH 4.5
T2 sequence (Q9Y5Z0 20-465): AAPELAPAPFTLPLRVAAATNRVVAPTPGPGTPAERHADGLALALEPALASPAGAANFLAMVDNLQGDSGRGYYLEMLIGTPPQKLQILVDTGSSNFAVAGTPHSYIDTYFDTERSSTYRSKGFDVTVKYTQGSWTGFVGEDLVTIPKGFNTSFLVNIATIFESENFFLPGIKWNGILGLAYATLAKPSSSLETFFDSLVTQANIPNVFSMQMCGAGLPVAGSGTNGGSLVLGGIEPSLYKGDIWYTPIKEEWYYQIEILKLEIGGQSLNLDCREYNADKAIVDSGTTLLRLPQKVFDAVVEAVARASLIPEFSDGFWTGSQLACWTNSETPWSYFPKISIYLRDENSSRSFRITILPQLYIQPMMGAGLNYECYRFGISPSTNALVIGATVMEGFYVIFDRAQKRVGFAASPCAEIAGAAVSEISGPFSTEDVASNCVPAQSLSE
How it was run: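 Binding was run at 18 °C in the same buffer, either single-cycle (5 concentrations) or multi-cycle (10 concentrations), twofold dilutions, against an activated/deactivated reference surface.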

plasma Aβ = assay: Plasma Aβ40 after single i.v. dose in mice; format: in vivo, C57BL/6 J mice; details: 5 h post dose
How it was run: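 Nine-week-old female mice received one i.v. injection of test compound at 0.003–3 mg/kg, with the buffer alone as vehicle control; three animals per group. Under anaesthesia, blood was collected into EDTA tubes, spun 8 min at 1600 × g, and plasma diluted 1:10 in 0.2% diethanolamine before solid-phase extraction.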

[3] = system: Aβ production in human stem-cell derived neurons; assay: Human neural stem cell-based Aβ40 inhibition assay; details: 48 h incubation
How it was run: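 Neurons differentiated from SB-AD3 human iPSCs (healthy adult donor fibroblasts) via embryoid bodies and dual SMAD inhibition. Doses 0.128–10,000 nM (three independent differentiations) or 0.001024–80 nM (one differentiation), two technical replicates per dose. Vehicle was histidine/NaCl/1.3 mM hydroxypropyl-β-cyclodextrin for peptides and DMSO for small molecules. Aβ40 read by AlphaLISA at 615 nm, compared with vehicle-treated cells; means ± SEM.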

[4] = target: BACE1 ectodomain mutant protein (A14-T454, K307A) (UniProt P56817 14-454, K307A); assay: crystal structure
[5] = target: Beta-secretase 1 (BACE1), C-terminal His-tagged full length; assay: SPR
[6] = target: T3, N-terminal T7-tagged BACE2 (amino acids 20-465) (UniProt Q9Y5Z0 20-465); assay: SPR
T3 sequence: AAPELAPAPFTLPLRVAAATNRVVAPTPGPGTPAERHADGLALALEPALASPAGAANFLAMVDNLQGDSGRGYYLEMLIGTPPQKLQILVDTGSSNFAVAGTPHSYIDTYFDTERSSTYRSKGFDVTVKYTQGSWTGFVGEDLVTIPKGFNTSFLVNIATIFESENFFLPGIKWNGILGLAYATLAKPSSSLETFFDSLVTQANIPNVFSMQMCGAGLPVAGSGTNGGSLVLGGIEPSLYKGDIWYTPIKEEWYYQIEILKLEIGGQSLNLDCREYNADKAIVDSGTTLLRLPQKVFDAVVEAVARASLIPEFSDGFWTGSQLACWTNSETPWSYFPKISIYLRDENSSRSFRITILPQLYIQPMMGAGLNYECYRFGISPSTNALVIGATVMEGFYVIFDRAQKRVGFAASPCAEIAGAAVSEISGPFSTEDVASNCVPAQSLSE

T1 sequence (P56817 46-501): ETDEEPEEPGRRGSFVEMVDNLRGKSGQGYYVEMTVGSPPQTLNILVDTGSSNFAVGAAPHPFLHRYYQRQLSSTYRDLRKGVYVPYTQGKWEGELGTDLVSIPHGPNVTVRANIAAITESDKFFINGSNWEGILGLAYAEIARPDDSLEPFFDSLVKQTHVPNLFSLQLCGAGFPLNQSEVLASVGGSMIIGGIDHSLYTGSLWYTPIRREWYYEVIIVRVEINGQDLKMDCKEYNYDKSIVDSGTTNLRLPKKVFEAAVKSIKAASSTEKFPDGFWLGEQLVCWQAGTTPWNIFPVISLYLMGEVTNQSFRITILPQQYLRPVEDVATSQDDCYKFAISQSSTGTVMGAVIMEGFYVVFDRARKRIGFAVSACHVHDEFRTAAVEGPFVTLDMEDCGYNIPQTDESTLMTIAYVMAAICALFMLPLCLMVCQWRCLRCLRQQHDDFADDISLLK
Chain of BACE1 ectodomain mutant protein (A14-T454, K307A) (P56817 14-454 K307A): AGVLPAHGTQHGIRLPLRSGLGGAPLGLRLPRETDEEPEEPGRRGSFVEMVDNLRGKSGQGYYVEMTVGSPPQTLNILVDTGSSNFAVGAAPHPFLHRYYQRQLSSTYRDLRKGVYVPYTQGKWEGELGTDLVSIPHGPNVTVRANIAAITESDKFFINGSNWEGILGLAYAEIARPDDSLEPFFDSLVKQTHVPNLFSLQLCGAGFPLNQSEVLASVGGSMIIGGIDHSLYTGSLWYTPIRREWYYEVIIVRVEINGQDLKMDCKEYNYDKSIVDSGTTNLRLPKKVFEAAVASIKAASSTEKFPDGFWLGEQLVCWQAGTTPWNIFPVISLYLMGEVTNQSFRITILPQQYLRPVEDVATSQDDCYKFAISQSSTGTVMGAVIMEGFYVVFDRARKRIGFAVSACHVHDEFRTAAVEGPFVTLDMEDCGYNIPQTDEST

CC(C)C[C@H](NC(=O)[C@H](CC(N)=O)NC(=O)[C@@H](NC(=O)[C@@H](N)CCC(=O)O)C(C)C)[C@@H](O)CC(=O)N[C@H](C(=O)N[C@@H](C)C(=O)N[C@@H](CCC(=O)O)C(=O)N1CCC[C@@H]1C(N)=O)C(C)C [Pep#1, Glu-Val-Asn-Sta-Val-Ala-Glu-DPro-NH2] (H-EVN[Sta]VAE[dP]-NH2; N-terminus assumed)
kon (BACE1 [1]; BACE1 surface, 18 °C, pH 4.5): 2.5–4.0·10^3 1/Ms
Selectivity for BACE1 (BACE1 [1]; ratio KD(BACE2)/KD(BACE1)): > 280
IC50 (BACE1 [2]): > 40 µM
kon (BACE2): 2.7–3.1·10^3 1/Ms

CCCCCCCCCCCCCCCC(=O)NCCCC[C@H](NC(=O)[C@H]1CCCN1C(=O)[C@H](CCC(=O)O)NC(=O)[C@H](C)NC(=O)[C@@H](NC(=O)C[C@H](O)[C@H](CC(C)C)NC(=O)[C@H](CC(N)=O)NC(=O)[C@@H](NC(=O)[C@H](CCC(=O)O)NC(=O)CNC(=O)[C@@H](CCCCN)NC(=O)CNC(=O)[C@H](CC(C)C)NC(=O)[C@@H]1CCCN1C(=O)[C@@H](NC(=O)[C@H](Cc1ccccc1)NC(=O)[C@H](CCCCN)NC(=O)[C@@H]1CCCN1C(=O)[C@H](Cc1ccc(O)cc1)NC(=O)CNC(=O)CNC(=O)CN)[C@@H](C)CC)C(C)C)C(C)C)C(N)=O [Pep#15, Gly-Gly-Gly-Tyr-Pro-Lys-Phe-Ile-Pro-Leu-Gly-DLys-Gly-Glu-Val-Asn-Sta-Val-Ala-Glu-DPro-Lys(Palmitoyl)-NH2] (H-GGGYPKFIPLG[dK]GEVN[Sta]VAE[dP]K(Palmitoyl)-NH2; N-terminus assumed)
Aβ40 production inhibition in HEK293 APP cells (BACE1 [2]; 16 h / overnight incubation): blocked production of Aβ40
Plasma Aβ40 inhibition (plasma Aβ; 0.003-3 mg/kg i.v., uncoupled peptides): Dose-dependent inhibition
Plasma Aβ level reduction (plasma Aβ; 3 mg/kg i.v., uncoupled peptide): 50%
Aβ production inhibition in human stem-cell derived neurons [3]: able to reduce the Aβ production

B1: Pep#6a (peptide)
peptide: Ac-ALYPYFLPISAK-NH2
binding result [4]: binds

B2: Pep#6 (peptide)
peptide: Ac-YPYFLPISAK-NH2
Kd [5]: 25 µM
Kd [6]: 66 µM
